{"data": "Experimental data from different studies", "ALK L1196M": "ALK tyrosine kinase receptor (ALK, Homo sapiens, UniProt Q9UM73, L1196M)", "ALK": "ALK tyrosine kinase receptor (ALK, Homo sapiens, UniProt Q9UM73)", "ALK C1156Y": "ALK tyrosine kinase receptor (ALK, Homo sapiens, UniProt Q9UM73, C1156Y)", "note": "Compare with care: the assays were run in different laboratories."}
{"Structure (SMILES)": "CN([C@@H]1CCc2c(CC(=O)O)c3cc(S(C)(=O)=O)ccc3n2C1)S(=O)(=O)c1ccc(F)cc1", "target": "ALK L1196M", "assay": "cell-free assay, competition with immobilised ligand", "setting": "1 µM", "remaining binding": "89%"}
{"Structure (SMILES)": "O=C(c1ccc(Nc2nccc(-c3cc4ccccc4s3)n2)cc1)N1CCC(N2CCCC2)CC1", "target": "ALK L1196M", "assay": "binding, competition with immobilised ligand", "setting": "1 µM", "remaining binding": "80%"}
{"Structure (SMILES)": "CN1CCN(c2ccc(Nc3nccc(-c4cccc([N+](=O)[O-])c4)n3)cc2C(F)(F)F)CC1", "target": "ALK L1196M", "assay": "binding", "setting": "10 µM", "remaining binding": "76%"}
{"Structure (SMILES)": "c1cncc(-c2cccc(Nc3nccc(NC4CCCCC4)n3)c2)c1", "target": "ALK", "assay": "binding, competition with immobilised ligand", "setting": "10 µM", "remaining binding": "62%"}
{"Structure (SMILES)": "O=C(Nc1c[nH]nc1C(=O)NC1CCNCC1)c1cc(F)cc(F)c1", "target": "ALK C1156Y", "assay": "binding, competition with immobilised ligand", "setting": "1 µM", "remaining binding": "100%"}
{"Structure (SMILES)": "NS(=O)(=O)c1cc(NC(=O)Cc2ccccc2)ccc1Oc1cccc(Cl)c1", "target": "ALK C1156Y", "assay": "cell-free assay, competition with immobilised ligand", "setting": "1 µM", "remaining binding": "88%"}
{"Structure (SMILES)": "Nc1ncc2c(n1)-c1c([nH]c3ccc(C#CC4CC4)cc13)CCCC2", "target": "ALK C1156Y", "assay": "binding, competition with immobilised ligand", "setting": "1 µM", "remaining binding": "84%"}
{"Structure (SMILES)": "Cc1cnn2ncc(-c3ccnc(N(C)C)n3)c2c1", "target": "ALK L1196M", "assay": "binding", "setting": "1 µM", "remaining binding": "71%"}
{"Structure (SMILES)": "CO[C@H]1CC[C@H](CNc2ccc(S(=O)(=O)NC(=O)c3ccc(N4CCN(CC5=C(c6ccc(Cl)cc6)CC(C)(C)CC5)CC4)cc3Oc3cnc4[nH]ccc4c3)cc2[N+](=O)[O-])CC1", "target": "ALK C1156Y", "assay": "cell-free assay, competition with immobilised ligand", "setting": "1 µM", "remaining binding": "100%"}
{"Structure (SMILES)": "COc1cnc(Nc2cccc(S(N)(=O)=O)c2)nc1N1CCN(c2ccccc2)C(=O)C1", "target": "ALK C1156Y", "assay": "binding, competition with immobilised ligand", "setting": "1 µM", "remaining binding": "96%"}
{"Structure (SMILES)": "CO[C@@H](C)c1c(Nc2ccc([C@H](N(C)C(=O)C3CCS(=O)(=O)CC3)C(F)(F)F)cc2)cnc2cc(Cl)nn12", "target": "ALK L1196M", "assay": "cell-free assay, competition with immobilised ligand", "setting": "1 µM", "remaining binding": "100%"}
{"Structure (SMILES)": "CN(c1nccc(-c2cnn3ncccc23)n1)C1CC1", "target": "ALK L1196M", "assay": "binding", "setting": "1 µM", "remaining binding": "100%"}
{"Structure (SMILES)": "CCN1CCN(Cc2ccc(C(=O)Nc3ccc(C)c(Oc4ccc5c(c4)CC(=O)N5)c3)cc2C(F)(F)F)CC1", "target": "ALK", "assay": "binding, competition with immobilised ligand", "setting": "1 µM", "remaining binding": "100%"}
{"Structure (SMILES)": "COc1ccnn2ncc(-c3ccnc(N(C)C)n3)c12", "target": "ALK L1196M", "assay": "binding", "setting": "1 µM", "remaining binding": "91%"}
{"Structure (SMILES)": "CCCCN(CCCC)C(=O)CN1C[C@H](c2cc(OC)c3c(c2)OCO3)[C@@H](C(=O)O)[C@@H]1CC(C)(C)CCC", "target": "ALK C1156Y", "assay": "cell-free assay, competition with immobilised ligand", "setting": "1 µM", "remaining binding": "100%"}
{"Structure (SMILES)": "CN1CCN(c2ccc(Nc3nccc(-c4ccccc4)n3)cc2C(F)(F)F)CC1", "target": "ALK C1156Y", "assay": "binding", "setting": "10 µM", "remaining binding": "60%"}
{"Structure (SMILES)": "Cc1cnc(Nc2ccc(C(=O)N3CCC(N4CCCC4)CC3)cc2)nc1-c1cc2ccccc2s1", "target": "ALK", "assay": "binding, competition with immobilised ligand", "setting": "1 µM", "remaining binding": "42%"}
{"Structure (SMILES)": "O=C(NCC1CCOCC1)c1n[nH]cc1NC(=O)c1c(F)cccc1F", "target": "ALK L1196M", "assay": "binding, competition with immobilised ligand", "setting": "1 µM", "remaining binding": "100%"}
{"Structure (SMILES)": "CNC(=O)[C@@H]1CC[C@@H](n2c(-c3ccc4cnccc4c3)nc3ccc(C(=O)NCc4cccc(C(N)=O)c4)cc32)C1", "target": "ALK", "assay": "binding, competition with immobilised ligand", "setting": "1 µM", "remaining binding": "100%"}
{"Structure (SMILES)": "O=C(NCCCN1CCOCC1)c1ccc(Nc2ncc(Cl)c(-c3ccc(Cl)s3)n2)cc1", "target": "ALK C1156Y", "assay": "binding, competition with immobilised ligand", "setting": "1 µM", "remaining binding": "61%"}
{"Structure (SMILES)": "CN(C)c1nccc(-c2cnn3ncccc23)n1", "target": "ALK C1156Y", "assay": "binding", "setting": "1 µM", "remaining binding": "71%"}
{"Structure (SMILES)": "C[C@H](c1ccc(F)cc1)N(Cc1cccc(C(=O)O)c1)C(=O)c1cnc2ccccc2c1", "target": "ALK L1196M", "assay": "cell-free assay, competition with immobilised ligand", "setting": "1 µM", "remaining binding": "76%"}
{"Structure (SMILES)": "O=C(c1ccc(Nc2ncc(Cl)c(-c3ccc(Cl)s3)n2)cc1)N1CCC(N2CCCC2)CC1", "target": "ALK C1156Y", "assay": "binding, competition with immobilised ligand", "setting": "1 µM", "remaining binding": "38%"}
{"Structure (SMILES)": "C[C@@H]1CN(c2cc(-c3nn(C)c4ccc(OC5(C)CC5)cc34)ncn2)C[C@H](C)O1", "target": "ALK L1196M", "assay": "cell-free assay, competition with immobilised ligand", "setting": "1 µM", "remaining binding": "98%"}
{"Structure (SMILES)": "COc1ncc2cc3ccccc3nc2c1C#N", "target": "ALK", "assay": "cell-free assay, competition with immobilised ligand", "setting": "5 µM", "remaining binding": "81%"}
{"Structure (SMILES)": "c1cnn2ncc(-c3ccnc(N4CCC45COC5)n3)c2c1", "target": "ALK C1156Y", "assay": "binding", "setting": "1 µM", "remaining binding": "73%"}
{"Structure (SMILES)": "CC(C)(C)c1ccc(-c2nc(CBr)nn2-c2cccc(O)c2)cc1", "target": "ALK", "assay": "cell-free assay, competition with immobilised ligand", "setting": "10 µM", "remaining binding": "78%"}
{"Structure (SMILES)": "C[C@@H]1CN(c2ccc3ncc(-c4ccc5[nH]nc(C6CC6)c5c4)n3n2)C[C@H](C)O1", "target": "ALK", "assay": "binding, competition with immobilised ligand", "setting": "50 nM", "remaining binding": "64%"}
{"Structure (SMILES)": "O=C(c1ccc(Nc2ncc(Cl)c(-c3cc4ccccc4s3)n2)cc1)N1CCC(N2CCCC2)CC1", "target": "ALK L1196M", "assay": "binding, competition with immobilised ligand", "setting": "1 µM", "remaining binding": "100%"}
{"Structure (SMILES)": "C[C@@H]1CCN(c2nccc(-c3cnn4ncccc34)n2)C1", "target": "ALK C1156Y", "assay": "binding", "setting": "1 µM", "remaining binding": "91%"}
{"Structure (SMILES)": "C[C@@H]1CN(c2cc(-c3n[nH]c4ccc(OC5(C)CC5)cc34)ncn2)C[C@H](C)O1", "target": "ALK", "assay": "cell-free assay, competition with immobilised ligand", "setting": "0.1 µM", "remaining binding": "65%"}
{"Structure (SMILES)": "C=CC(=O)N1CCC(C(=O)NCC(=O)N2CCN(c3nc(-c4cnc(N)nc4C(F)F)nc(N4CCOCC4)n3)CC2)CC1", "target": "ALK C1156Y", "assay": "binding, competition with immobilised ligand", "setting": "1 µM", "remaining binding": "91%"}
{"Structure (SMILES)": "F[C@@H]1CCN(c2nccc(-c3cnn4ncccc34)n2)C1", "target": "ALK C1156Y", "assay": "binding", "setting": "1 µM", "remaining binding": "100%"}
{"Structure (SMILES)": "COc1cnc(Nc2cccc(S(N)(=O)=O)c2)nc1N1CCN(c2ccccc2)CC1", "target": "ALK", "assay": "binding, competition with immobilised ligand", "setting": "1 µM", "remaining binding": "78%"}
{"Structure (SMILES)": "C[C@@H](c1ccc(-n2cnc3c(N)ncnc32)cc1)N1CCc2nn(C)c(Cc3ccccc3)c2C1=O", "target": "ALK", "assay": "binding, competition with immobilised ligand", "setting": "0.1 µM", "remaining binding": "76%"}
{"Structure (SMILES)": "CC1CCCN1c1nccc(-c2cnn3ncccc23)n1 (stereo not shown)", "target": "ALK", "assay": "binding", "setting": "1 µM", "remaining binding": "69%"}
{"Structure (SMILES)": "O=C(NCCCN1CCOCC1)c1ccc(Nc2nccc(-c3cc4ccccc4s3)n2)cc1", "target": "ALK C1156Y", "assay": "binding, competition with immobilised ligand", "setting": "1 µM", "remaining binding": "97%"}
